Measured values as given in paper PMC4532346 (Drug Design, Development and Therapy, 2015).
pIC50: −log10 of the molar value. Where two headings read alike, the source gives them in different places.

Assays:
[1] = biological target: T1, CYP1A2 (Homo sapiens, UniProt P05177); experiment: cytochrome P450 inhibition, CYP1A2; format: in vitro ADME
T1 sequence (P05177 1-516): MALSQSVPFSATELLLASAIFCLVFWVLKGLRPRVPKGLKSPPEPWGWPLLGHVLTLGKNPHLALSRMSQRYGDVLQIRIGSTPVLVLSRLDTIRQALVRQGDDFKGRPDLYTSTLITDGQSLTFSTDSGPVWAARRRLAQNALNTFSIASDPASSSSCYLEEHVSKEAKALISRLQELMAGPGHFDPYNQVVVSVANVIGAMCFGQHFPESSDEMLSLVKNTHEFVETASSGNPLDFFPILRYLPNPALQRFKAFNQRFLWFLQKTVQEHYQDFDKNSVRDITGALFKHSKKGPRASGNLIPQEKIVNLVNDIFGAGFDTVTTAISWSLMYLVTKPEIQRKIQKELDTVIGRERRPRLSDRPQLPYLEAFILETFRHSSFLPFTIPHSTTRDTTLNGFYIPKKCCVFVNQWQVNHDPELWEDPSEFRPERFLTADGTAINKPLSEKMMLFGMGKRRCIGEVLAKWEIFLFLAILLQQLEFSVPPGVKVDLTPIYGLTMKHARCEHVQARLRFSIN

[2] = Caco-2 permeability; format: in vitro ADME, human; conditions: human
Summary of the method: (§1)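 Caco-2 cells grown in DMEM with 10% FBS, penicillin and streptomycin, seeded at 1×10^5 cells/cm2 on Transwell inserts and cultured 22 days at 37°C, 5% CO2. Preincubated 30 min in HBSS–HEPES. Only inserts with lucifer yellow ≤1% used, rechecked after the run. Test compound at 2 and 20 μM (1% DMSO final) added to donor, triplicate, A–B and B–A. Papp and efflux ratio calculated.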

[3] = system: Caco-2 cell monolayer; experiment: Caco-2 permeability; format: in vitro ADME, human; conditions: Papp(B-A)/Papp(A-B)
Summary of the method: as §1

[4] = biological target: CYP2C19 (Homo sapiens, UniProt P33261); experiment: cytochrome P450 inhibition, CYP2C19; format: in vitro ADME
CYP2C19, sequence (P33261 whole entry): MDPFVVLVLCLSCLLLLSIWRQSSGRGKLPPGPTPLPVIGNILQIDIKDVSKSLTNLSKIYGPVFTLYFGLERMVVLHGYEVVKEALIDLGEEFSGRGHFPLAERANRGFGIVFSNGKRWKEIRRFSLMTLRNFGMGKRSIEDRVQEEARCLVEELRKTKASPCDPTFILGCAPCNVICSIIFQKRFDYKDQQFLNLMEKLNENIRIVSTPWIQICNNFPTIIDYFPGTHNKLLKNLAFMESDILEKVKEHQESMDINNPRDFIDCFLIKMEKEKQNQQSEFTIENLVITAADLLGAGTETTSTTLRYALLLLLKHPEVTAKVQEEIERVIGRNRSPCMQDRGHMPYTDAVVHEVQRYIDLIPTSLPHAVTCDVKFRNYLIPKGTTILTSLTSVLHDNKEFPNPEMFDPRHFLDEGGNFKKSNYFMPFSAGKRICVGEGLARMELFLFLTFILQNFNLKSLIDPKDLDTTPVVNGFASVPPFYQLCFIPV

[5] = biological target: CYP2D6 (Homo sapiens, UniProt P10635); experiment: cytochrome P450 inhibition, CYP2D6; format: in vitro ADME
CYP2D6, sequence (P10635 whole entry): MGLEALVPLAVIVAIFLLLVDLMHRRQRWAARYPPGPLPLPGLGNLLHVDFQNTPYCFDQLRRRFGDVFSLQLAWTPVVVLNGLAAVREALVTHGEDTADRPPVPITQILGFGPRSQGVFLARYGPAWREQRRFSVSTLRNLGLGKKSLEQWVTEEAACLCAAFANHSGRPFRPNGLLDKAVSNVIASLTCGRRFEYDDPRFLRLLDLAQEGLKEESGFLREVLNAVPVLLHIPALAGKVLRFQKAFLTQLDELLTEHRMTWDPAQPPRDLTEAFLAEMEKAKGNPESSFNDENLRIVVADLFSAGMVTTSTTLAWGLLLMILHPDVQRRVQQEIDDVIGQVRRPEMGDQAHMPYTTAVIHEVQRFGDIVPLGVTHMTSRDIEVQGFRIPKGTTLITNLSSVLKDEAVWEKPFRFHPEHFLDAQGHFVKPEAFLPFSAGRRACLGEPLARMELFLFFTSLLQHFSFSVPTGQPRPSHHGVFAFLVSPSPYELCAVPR

[6] = biological target: CYP2C9 (Homo sapiens, UniProt P11712); experiment: cytochrome P450 inhibition, CYP2C9; format: in vitro ADME
CYP2C9, sequence (P11712 whole entry): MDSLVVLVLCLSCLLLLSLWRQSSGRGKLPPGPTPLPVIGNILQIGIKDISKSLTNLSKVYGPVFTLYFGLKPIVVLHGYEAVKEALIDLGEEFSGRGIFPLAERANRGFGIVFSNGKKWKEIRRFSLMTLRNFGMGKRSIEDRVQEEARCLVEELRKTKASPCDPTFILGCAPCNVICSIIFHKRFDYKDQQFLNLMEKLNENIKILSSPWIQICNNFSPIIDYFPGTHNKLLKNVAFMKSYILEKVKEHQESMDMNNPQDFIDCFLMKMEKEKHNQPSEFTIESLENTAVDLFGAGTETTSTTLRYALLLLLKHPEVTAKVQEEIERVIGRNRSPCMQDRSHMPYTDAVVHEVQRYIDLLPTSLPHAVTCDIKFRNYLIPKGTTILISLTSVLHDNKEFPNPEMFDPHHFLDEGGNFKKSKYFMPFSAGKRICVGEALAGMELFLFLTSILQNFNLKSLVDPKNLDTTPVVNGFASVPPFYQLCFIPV

[7] = biological target: CYP3A4 (Homo sapiens, UniProt P08684); experiment: cytochrome P450 inhibition, CYP3A4; format: in vitro ADME
CYP3A4, sequence (P08684 whole entry): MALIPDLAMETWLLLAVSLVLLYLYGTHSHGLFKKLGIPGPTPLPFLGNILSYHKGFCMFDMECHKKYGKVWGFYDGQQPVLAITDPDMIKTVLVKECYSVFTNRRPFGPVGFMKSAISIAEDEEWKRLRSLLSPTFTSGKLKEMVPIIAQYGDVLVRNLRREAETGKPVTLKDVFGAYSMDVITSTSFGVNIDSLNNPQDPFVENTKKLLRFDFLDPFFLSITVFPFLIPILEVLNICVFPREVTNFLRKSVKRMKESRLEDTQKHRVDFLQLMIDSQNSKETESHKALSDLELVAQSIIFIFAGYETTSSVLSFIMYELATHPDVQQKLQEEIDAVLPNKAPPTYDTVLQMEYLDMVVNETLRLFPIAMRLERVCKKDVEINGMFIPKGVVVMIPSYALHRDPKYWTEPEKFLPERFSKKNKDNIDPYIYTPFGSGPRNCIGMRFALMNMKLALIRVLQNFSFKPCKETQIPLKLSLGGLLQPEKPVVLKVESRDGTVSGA

COC(=O)c1ccc2c(c1)NC(=O)/C2=C(\Nc1ccc(N(C)C(=O)CN2CCN(C)CC2)cc1)c1ccccc1 [Nintedanib, nintedanib] gave a pIC50 [1] of 4.76, a Papp A→B at 120 min, 2 μM ([2]; Caco-2) of 0.05 ×10⁻⁶ cm/s and a Papp A→B at 120 min, 20 μM ([2]; Caco-2) of 0.29 ×10⁻⁶ cm/s. The Papp B→A at 120 min, 2 μM ([2]; Caco-2) was 14.4 ×10⁻⁶ cm/s, the Papp B→A at 120 min, 20 μM ([2]; Caco-2) was 22.6 ×10⁻⁶ cm/s and the efflux ratio at 120 min, 2 μM ([2]; Caco-2, Efflux ratio, Caco-2, 2 μM, Papp(B-A)/Papp(A-B)) was roughly 319. The efflux ratio at 120 min, 20 μM ([2]; Caco-2, Efflux ratio, Caco-2, 20 μM, Papp(B-A)/Papp(A-B)) was roughly 78, the Efflux ratio ([3]; Caco-2, 2 μM) was 319.81 and the Efflux ratio ([3]; Caco-2, 20 μM) was 78.24. For the same molecule, the pIC50 [4] was 4.29, the pIC50 ([4]; P450 inhibition IC50, 2C19, probe substrate S-mephenytoin) was no more than 4.48 and the pIC50 [5] was 4.40. It also gave a pIC50 ([5]; P450 inhibition IC50, 2D6, probe substrate dextromethorphan) of no more than 4.48, a pIC50 [6] of 4.48 and a pIC50 ([6]; P450 inhibition IC50, 2C9, probe substrate diclofenac) of no more than 4.48. The pIC50 [7] was 5.64, the pIC50 ([7]; P450 inhibition IC50, 3A4 (Mid), probe substrate midazolam) was less than 4.10 and the “P450 inhibition IC50, 3A4 (Mid)” value ([7]; probe substrate midazolam) was “did not show inhibition”.
